Measured values of several laboratories.
Lines come from different studies, so protocols differ.
Target: Receptor tyrosine-protein kinase erbB-2 (ERBB2, Homo sapiens, UniProt P04626)

| SMILES | assay | setting | quantity | value |
| --- | --- | --- | --- | --- |
| Cc1ccc(NC(=O)c2ccc(C)c(C(F)(F)F)c2)cc1C#Cc1nn(C2CCC(O)CC2)c2ncnc(N)c12 (centres unmarked) | cell-free assay | 10 µM | remaining signal | 4% |
| O=C(Nc1cnn(-c2csc(C(=O)NC3COC3)c2)c1)Nc1c(F)cccc1Cl | enzyme activity, inhibitor | 5 µM | remaining activity | 97% |
| Cc1ccc(C(=O)NCc2ccsc2)cc1C#Cc1cn(C(C)C)c2ncnc(N)c12 | enzyme activity, inhibitor | 1 µM | activity vs control | 66% |
| N#Cc1ccc(Nc2ccc3[nH]c(=O)[nH]c3c2)c(Cl)c1 | cell-free assay, competition with immobilised ligand | 1 µM | remaining binding | 100% |
| Oc1ccc(-c2nc(-c3ccncc3)c(-c3ccc(F)cc3)[nH]2)cc1 | cell-free assay | 0.5 µM | remaining signal | 95.5% |
| Cc1noc([C@H]2C[C@@H](c3ccc(C(F)(F)F)cc3)CN(C(=O)N3CCS(=O)(=O)C3)C2)n1 | cell-free assay, competition with immobilised ligand | 1 µM | remaining binding | 100% |
| CS(=O)(=O)Nc1cccc(-c2csc(NC(=O)CSc3nc4nccnc4c(=O)n3CCc3ccccc3)n2)c1 | enzyme activity, inhibitor | 10 µM | inhibition | -12% |
| C[C@H](c1ccnc(Nc2nc3ccc(-c4cc(N(C)C)ncn4)cc3[nH]2)c1)N1CCN(C(=O)CC(F)(F)F)CC1 | cell-free assay, competition with immobilised ligand | 0.1 µM | remaining binding | 100% |
| C#Cc1cccc(Nc2ncnc3cc(OCCOC)c(OCCOC)cc23)c1 | cell-free assay | 0.5 µM | remaining signal | 52.8% |
| O=C(NS(=O)(=O)c1ccc(NCC2CCOCC2)c([N+](=O)[O-])c1)c1ccc(N2CCN(Cc3ccc(C(F)(F)F)cc3-c3ccc(Cl)cc3)CC2)cc1Oc1cnc2[nH]ccc2c1 | cell-free assay, competition with immobilised ligand | 1 µM | remaining binding | 100% |
| O=C1NC(=O)c2cc(Nc3ccc(F)cc3)c(Nc3ccc(F)cc3)cc21 | cell-free assay | 0.5 µM | remaining signal | 107% |
| CN1CC(Oc2cnc(C#N)cc2-c2ccn3nc(NC(=O)C4CC4)cc3c2)C1 | enzyme activity, inhibitor | 1 µM | inhibition | -3% |
| CC/C(=N\NC(=O)NCc1cccc(O)c1)c1ccc(O)c(C)c1O | enzyme activity, inhibitor | 0.1 µM | inhibition | 0.8% |
| Cc1ccc(NC(=O)c2ccc(CN3CCN(C)CC3)cc2)cc1Nc1nc(-c2cccnc2)cs1 | cell-free assay | 0.5 µM | remaining signal | 103% |
| COc1cc2nccc(Oc3ccc(NC(=O)c4c5n(n(-c6ccc(F)cc6)c4=O)CCCC5)cc3)c2cc1OC | enzyme activity, inhibitor | 0.1 µM | inhibition | -1% |
| CCCS(=O)(=O)Nc1ccc(F)c(C(=O)c2c[nH]c3ncc(-c4ccc(Cl)cc4)cc23)c1F | enzyme activity, inhibitor | 1 µM | inhibition | < 10% |
| CC(=O)N1CCC(c2ccc(C(=O)NC3=NCCN3)cc2C(F)(F)F)CC1 | cell-free assay, competition with immobilised ligand | 1 µM | remaining binding | 100% |
| COc1cc2c(N3CCN(C(=O)Nc4ccc(OC(C)C)cc4)CC3)ncnc2cc1OCCCN1CCCCC1 | cell-free assay | 0.5 µM | remaining signal | 104% |
| COc1ccc2c(c1)O[C@@H](c1ccc(OC)c(OC)c1)C[C@H]2NC(=O)C1(c2ccc3c(c2)OC(F)(F)O3)CC1 | cell-free assay, competition with immobilised ligand | 1 µM | remaining binding | 75% |
| CC(C)(C)c1nc2c(s1)c1nc(N)ncc1c1ccc(NS(=O)(=O)c3c(F)cccc3F)c(F)c12 | enzyme activity, inhibitor, radiometric | 1 µM | remaining activity | 109% |
| Cc1cnc(NC2CCOCC2)nc1-n1cnc(C(=O)NC(CN)c2cc(F)cc(Cl)c2)c1 (centres unmarked) | enzyme activity, inhibitor, radiometric | 1 µM | remaining activity | 100% |
| N#CCCc1ccc2c(c1)-c1[nH]c3ccc([N+](=O)[O-])cc3c1CC(=O)N2 | cell-free assay | 0.5 µM | remaining signal | 98.6% |
| Cn1nc(C(F)(F)F)cc1-c1cnc(N2CCc3cc(S(=O)(=O)Nc4c(F)cc(Cl)cc4F)cc(N4CCCC4=O)c32)nc1 | cell-free assay, competition with immobilised ligand | 1 µM | remaining binding | 79% |
| Cc1cc(NC(=O)c2cccc3cc(-c4cccc5[nH]nc(N)c45)ccc23)ccc1F | enzyme activity, inhibitor | 0.1 µM | activity vs control | 108% |
| CCCCNc1ncc2c(-c3ccc(F)cc3)nn(C[C@H]3CC[C@H](N)CC3)c2n1 | target engagement in cells, inhibitor, chemoproteomics | 20 mM | inhibition | 77.8% |
| COc1cc2ncnc(Nc3ccc(Oc4ccccc4)c(C)c3C)c2cc1OC | enzyme activity, inhibitor | 1 µM | inhibition | 76% |
